The values that follow come from ChEMBL document CHEMBL4190374, “Structure-Function Evaluation of Imidazopyridine Derivatives Selective for δ-Subunit-Containing γ-Aminobutyric Acid Type A (GABAA) Receptors” (J Med Chem, 2018).

Assay [1] addresses Gamma-aminobutyric acid receptor subunit alpha-1/beta-3 (Rattus norvegicus, UniProt P62813+P63079). In words: Modulation of rat […] GABA-A receptor alpha1beta3 expressed in HEK293 cells in presence of GABA by patch-clamp assay. The assay is classed as cell-based. The method, boiled down:
(§1)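 Whole-cell patch clamp on eGFP-co-transfected HEK 293 cells expressing rat subunits, recorded 48 h post-transfection. KCl/KOH-based pipette solution, pH 7.2. Rising compound concentrations up to 10 µM co-applied with the receptor-specific GABA EC20. Peak currents fitted to a logistic function giving EC50, Hill coefficient and % modulation, mean ± S.E. of n experiments.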
(In general: Patch clamp records ionic current or voltage across a cell membrane.)

In assay [2] the target is Gamma-aminobutyric acid receptor subunit alpha-1/beta-3 (Rattus norvegicus) (UniProt P62813+P63079). In words: Modulation of rat […] GABA-A receptor alpha1beta3 expressed in HEK293 cells up to 10 uM in presence of GABA by patch-clamp assay relative to control. It is filed as cell-based. A digest of the protocol: as §1
Assay [3] concerns the target Gamma-aminobutyric acid receptor subunit alpha-1/beta-3/delta (Rattus norvegicus) (UniProt P18506+P62813+P63079). As to the kind of experiment: Displacement of [3H]EBOB from rat GABA-A receptor alpha1beta3delta expressed in HEK293 cell membranes at 10 uM after 90 mins by liquid scintillation counting analysis relative to control. The method, boiled down:
(§2)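 Crude membranes from HEK 293 cells transiently Ca-phosphate-transfected with rat subunit cDNAs, harvested at 48 h. Membranes (150-200 µg protein) incubated with 3 nM [3H]EBOB in 50 mM Tris/citrate pH 7.3 plus 0.2 M NaCl. Compound up to 10 µM, final DMSO 0.1%, no GABA, 90 min at 21 °C. Bound radioligand collected by GF/C filtration and counted by scintillation.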
(In general: Loss of bound radioactivity is the signal in a displacement assay; it reports binding, not function.)

The target in assay [4] is Gamma-aminobutyric acid receptor subunit alpha-6/beta-2 (Rattus norvegicus) (UniProt P30191+P63138). As to the kind of experiment: Displacement of [3H]EBOB from rat GABA-A receptor alpha6beta2 expressed in HEK293 cell membranes up to 10 uM after 90 mins by liquid scintillation counting analysis relative to control. The method, boiled down: as §2
Assay [5] concerns GABA-A receptor alpha6beta3delta (++). As to the kind of experiment: Modulation of rat eGFP-fused GABA-A receptor alpha6beta3delta expressed in HEK293 cells up to 10 uM in presence of GABA by patch-clamp assay relative to control.
For assay [6], the species on record is Rattus norvegicus. In words: Selectivity ratio of IC50 for rat GABA-A receptor alpha6beta3 expressed in HEK293 cells to IC50 for rat GABA-A receptor alpha6beta3delta expressed in HEK293 cells. The assay is classed as cell-based.
Assay [7] deals with T1, Gamma-aminobutyric acid receptor subunit alpha-4/beta-3/gamma-2 (Rattus norvegicus) (UniProt P18508+P28471+P63079). As to the kind of experiment: Agonist activity at rat […] GABA-A receptor alpha4beta3gamma2 expressed in HEK293 cells assessed as ratio of I0 to GABA Imax at 10 uM in absence of GABA by patch-clamp assay. The assay is classed as cell-based. The method, boiled down:
(§3)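 Whole-cell patch clamp on single fluorescent HEK 293 cells 48 h after transient co-transfection with rat subunit cDNAs plus eGFP. Extracellular solution 135 mM NaCl, 5.3 mM KCl, 2 mM CaCl2, 2 mM MgSO4, 10 mM HEPES pH 7.4, perfused 3 mL/min. Compound at 10 µM without GABA. Current expressed relative to 1 mM GABA at the same receptor (I0/Imax GABA), mean ± S.D. of n experiments.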

For assay [8], the target named is T2, Gamma-aminobutyric acid receptor subunit alpha-4/beta-3 (Rattus norvegicus) (UniProt P28471+P63079). In words: Displacement of [3H]EBOB from rat GABA-A receptor alpha4beta3 expressed in HEK293 cell membranes up to 10 uM after 90 mins by liquid scintillation counting analysis relative to control. The method, boiled down: as §2
The target of assay [9] is T2, Gamma-aminobutyric acid receptor subunit alpha-4/beta-3 (Rattus norvegicus). In words: Modulation of rat […] GABA-A receptor alpha4beta3 expressed in HEK293 cells up to 10 uM in presence of GABA by patch-clamp assay relative to control. The assay is classed as cell-based. The method, boiled down: (§4)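 Rat GABA-A subunits were transiently co-transfected with eGFP into HEK293 cells on coverslips. Fluorescent cells were recorded by whole-cell patch clamp 48 h later; bath pH 7.4, KCl/KOH pipette pH 7.2. Compound was applied at increasing concentrations up to 10 µM with the receptor-specific GABA EC20. Peak currents were fitted logistically for EC50, Hill and % modulation, as mean ± S.E.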

Assay [10] deals with GABA A receptor alpha-6/beta-2/gamma-2 (Rattus norvegicus, UniProt P18508+P30191+P63138). As to the kind of experiment: Displacement of [3H]EBOB from rat GABA-A receptor alpha6beta2gamma2 expressed in HEK293 cell membranes after 90 mins by liquid scintillation counting analysis. A digest of the protocol: as §2
Sequence of GABA A receptor alpha-6/beta-2/gamma-2 (P18508 whole entry): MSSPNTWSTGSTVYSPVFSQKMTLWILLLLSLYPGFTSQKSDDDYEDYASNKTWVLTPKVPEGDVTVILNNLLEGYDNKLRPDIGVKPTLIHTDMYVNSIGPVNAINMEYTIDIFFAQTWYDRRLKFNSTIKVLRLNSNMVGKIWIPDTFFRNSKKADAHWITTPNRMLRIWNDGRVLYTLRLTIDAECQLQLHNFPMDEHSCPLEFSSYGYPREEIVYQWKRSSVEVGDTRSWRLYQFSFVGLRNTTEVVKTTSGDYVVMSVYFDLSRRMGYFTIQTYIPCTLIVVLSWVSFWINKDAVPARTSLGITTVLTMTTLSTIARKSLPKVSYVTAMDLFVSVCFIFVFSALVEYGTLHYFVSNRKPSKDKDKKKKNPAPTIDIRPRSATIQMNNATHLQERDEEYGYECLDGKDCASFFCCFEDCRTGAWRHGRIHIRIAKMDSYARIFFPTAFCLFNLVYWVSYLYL
Sequence of GABA A receptor alpha-6/beta-2/gamma-2 (P30191 whole entry): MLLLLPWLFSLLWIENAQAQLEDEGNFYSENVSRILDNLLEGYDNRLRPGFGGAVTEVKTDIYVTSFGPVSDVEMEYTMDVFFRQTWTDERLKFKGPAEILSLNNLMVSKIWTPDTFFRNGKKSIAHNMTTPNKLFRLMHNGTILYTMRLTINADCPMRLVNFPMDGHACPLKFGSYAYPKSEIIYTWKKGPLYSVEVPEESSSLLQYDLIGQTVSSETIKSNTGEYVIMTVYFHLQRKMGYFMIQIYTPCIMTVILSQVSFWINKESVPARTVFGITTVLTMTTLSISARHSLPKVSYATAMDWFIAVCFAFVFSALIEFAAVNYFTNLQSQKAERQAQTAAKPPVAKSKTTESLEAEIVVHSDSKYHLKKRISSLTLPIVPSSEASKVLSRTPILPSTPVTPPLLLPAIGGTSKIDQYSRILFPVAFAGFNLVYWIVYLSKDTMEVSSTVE
Sequence of GABA A receptor alpha-6/beta-2/gamma-2 (P63138 whole entry): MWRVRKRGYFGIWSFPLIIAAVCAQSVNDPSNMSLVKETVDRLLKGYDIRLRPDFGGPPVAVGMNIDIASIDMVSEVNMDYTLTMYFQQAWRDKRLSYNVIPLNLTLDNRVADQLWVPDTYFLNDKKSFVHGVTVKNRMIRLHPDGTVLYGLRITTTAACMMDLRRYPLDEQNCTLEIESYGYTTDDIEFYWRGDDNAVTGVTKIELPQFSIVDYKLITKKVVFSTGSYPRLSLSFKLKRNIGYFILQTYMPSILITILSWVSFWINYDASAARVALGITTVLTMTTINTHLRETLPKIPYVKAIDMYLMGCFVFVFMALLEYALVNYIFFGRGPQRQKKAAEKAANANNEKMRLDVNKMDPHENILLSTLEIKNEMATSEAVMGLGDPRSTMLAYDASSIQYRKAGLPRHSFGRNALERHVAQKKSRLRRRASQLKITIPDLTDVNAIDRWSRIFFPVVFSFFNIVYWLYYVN
Assay [11] deals with T3, Gamma-aminobutyric acid receptor subunit alpha-4/beta-3 (Rattus norvegicus, UniProt P28471+P63079). In words: Modulation of rat […] GABA-A receptor alpha4beta3 expressed in HEK293 cells in presence of GABA by patch-clamp assay. The assay is classed as cell-based. A digest of the protocol: as §4
T3 sequence (P28471 whole entry): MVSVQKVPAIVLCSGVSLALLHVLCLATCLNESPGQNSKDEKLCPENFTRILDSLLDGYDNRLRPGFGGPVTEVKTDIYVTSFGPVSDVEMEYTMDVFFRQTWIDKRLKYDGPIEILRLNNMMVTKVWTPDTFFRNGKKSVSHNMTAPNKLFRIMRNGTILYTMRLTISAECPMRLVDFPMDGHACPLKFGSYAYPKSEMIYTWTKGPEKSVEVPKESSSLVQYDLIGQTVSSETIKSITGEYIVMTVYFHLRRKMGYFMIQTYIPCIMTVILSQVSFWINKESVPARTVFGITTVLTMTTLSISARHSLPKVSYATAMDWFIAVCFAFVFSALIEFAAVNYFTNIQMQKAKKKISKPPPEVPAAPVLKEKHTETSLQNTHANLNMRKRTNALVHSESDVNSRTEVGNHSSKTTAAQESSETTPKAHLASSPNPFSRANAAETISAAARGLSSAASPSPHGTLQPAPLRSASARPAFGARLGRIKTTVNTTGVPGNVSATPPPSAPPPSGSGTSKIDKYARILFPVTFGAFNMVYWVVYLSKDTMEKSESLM
T3 sequence (P63079 whole entry): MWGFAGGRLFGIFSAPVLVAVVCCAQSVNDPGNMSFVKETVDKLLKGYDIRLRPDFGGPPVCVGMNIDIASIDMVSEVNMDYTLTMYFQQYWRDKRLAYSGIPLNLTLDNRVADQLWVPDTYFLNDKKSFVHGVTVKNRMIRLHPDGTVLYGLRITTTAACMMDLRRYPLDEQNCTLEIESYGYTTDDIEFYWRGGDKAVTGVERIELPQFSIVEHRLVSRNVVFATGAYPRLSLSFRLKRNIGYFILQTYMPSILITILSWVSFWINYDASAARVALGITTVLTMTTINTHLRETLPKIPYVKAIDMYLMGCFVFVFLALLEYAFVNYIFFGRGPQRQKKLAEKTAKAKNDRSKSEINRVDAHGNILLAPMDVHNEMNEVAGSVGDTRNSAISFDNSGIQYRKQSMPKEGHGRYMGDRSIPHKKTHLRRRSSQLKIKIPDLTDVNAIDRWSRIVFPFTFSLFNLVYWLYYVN
The target in assay [12] is Gamma-aminobutyric acid receptor subunit alpha-6/beta-3 (Rattus norvegicus) (UniProt P30191+P63079). As to the kind of experiment: Agonist activity at rat […] GABA-A receptor alpha6beta3 expressed in HEK293 cells assessed as ratio of I0 to GABA Imax at 10 uM in absence of GABA by patch-clamp assay. It is filed as cell-based. The method, boiled down: as §3
Assay [13] addresses Gamma-aminobutyric acid receptor subunit alpha-4/beta-3/delta (Rattus norvegicus, UniProt P18506+P28471+P63079). As to the kind of experiment: Modulation of rat […] GABA-A receptor alpha4beta3delta expressed in HEK293 cells in presence of GABA by patch-clamp assay. It is filed as cell-based. A digest of the protocol: as §4
Assay [14] concerns the target GABA A receptor alpha-6/beta-2/gamma-2 (Rattus norvegicus) (UniProt P18508+P30191+P63138). In words: Displacement of [3H]EBOB from rat GABA-A receptor alpha6beta2gamma2 expressed in HEK293 cell membranes up to 10 uM after 90 mins by liquid scintillation counting analysis relative to control. The method, boiled down:
as §2

Assay [15] is filed under the species Rattus norvegicus. In words: Selectivity ratio of IC50 for rat GABA-A receptor alpha6beta2gamma2 expressed in HEK293 cells to IC50 for rat GABA-A receptor alpha6beta2delta expressed in HEK293 cells. The assay is classed as cell-based.
Assay [16] addresses T1, Gamma-aminobutyric acid receptor subunit alpha-4/beta-3/gamma-2 (Rattus norvegicus). In words: Displacement of [3H]EBOB from rat GABA-A receptor alpha4beta3gamma2 expressed in HEK293 cell membranes up to 10 uM after 90 mins by liquid scintillation counting analysis relative to control. A digest of the protocol: as §2
Assay [17] has as its target Gamma-aminobutyric acid receptor subunit alpha-6/beta-3/gamma-2 (Rattus norvegicus) (UniProt P18508+P30191+P63079). In words: Agonist activity at rat […] GABA-A receptor alpha6beta3gamma2 expressed in HEK293 cells assessed as ratio of I0 to GABA Imax at 10 uM in absence of GABA by patch-clamp assay. It is filed as cell-based. A digest of the protocol:
as §3

Assay [18] concerns the target GABA-A receptor alpha6beta3delta (++). In words: Modulation of rat eGFP-fused GABA-A receptor alpha6beta3delta expressed in HEK293 cells in presence of GABA by patch-clamp assay.
In assay [19] the target is T3, Gamma-aminobutyric acid receptor subunit alpha-4/beta-3. In words: Displacement of [3H]EBOB from rat GABA-A receptor alpha4beta3 expressed in HEK293 cell membranes after 90 mins by liquid scintillation counting analysis. The method, boiled down:
as §2

Structures are written as SMILES.

Sequence of Gamma-aminobutyric acid receptor subunit alpha-4/beta-3/delta (P18506 whole entry): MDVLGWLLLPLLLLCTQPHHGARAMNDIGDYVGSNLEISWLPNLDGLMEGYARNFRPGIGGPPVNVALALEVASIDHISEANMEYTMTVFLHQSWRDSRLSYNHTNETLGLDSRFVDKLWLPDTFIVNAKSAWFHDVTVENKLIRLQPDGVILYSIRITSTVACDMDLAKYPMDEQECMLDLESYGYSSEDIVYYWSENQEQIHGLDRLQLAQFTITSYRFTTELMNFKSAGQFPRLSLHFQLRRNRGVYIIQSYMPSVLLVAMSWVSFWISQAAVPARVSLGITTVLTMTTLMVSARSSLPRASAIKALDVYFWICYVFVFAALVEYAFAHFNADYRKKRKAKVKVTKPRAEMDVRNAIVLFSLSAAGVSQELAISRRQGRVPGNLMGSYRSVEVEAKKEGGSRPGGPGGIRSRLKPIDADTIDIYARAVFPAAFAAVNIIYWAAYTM
Sequence of Gamma-aminobutyric acid receptor subunit alpha-4/beta-3/delta (P28471 whole entry): as the sequence (P28471 whole entry) above
Sequence of Gamma-aminobutyric acid receptor subunit alpha-4/beta-3/delta (P63079 whole entry): as the sequence (P63079 whole entry) above
Sequence of Gamma-aminobutyric acid receptor subunit alpha-1/beta-3 (P62813 whole entry): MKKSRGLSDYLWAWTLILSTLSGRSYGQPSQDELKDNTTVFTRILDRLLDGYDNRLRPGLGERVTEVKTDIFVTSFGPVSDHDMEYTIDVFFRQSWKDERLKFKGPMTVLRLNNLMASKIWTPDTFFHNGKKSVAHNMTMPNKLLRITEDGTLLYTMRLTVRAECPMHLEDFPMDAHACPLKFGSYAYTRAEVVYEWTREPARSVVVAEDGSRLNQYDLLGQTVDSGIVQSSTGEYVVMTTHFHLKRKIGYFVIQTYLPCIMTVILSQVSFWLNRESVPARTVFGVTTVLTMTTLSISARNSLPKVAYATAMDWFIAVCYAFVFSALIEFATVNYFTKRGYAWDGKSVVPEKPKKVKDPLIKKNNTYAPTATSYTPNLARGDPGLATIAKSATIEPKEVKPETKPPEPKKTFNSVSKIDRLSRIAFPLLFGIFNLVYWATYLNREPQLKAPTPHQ
Sequence of Gamma-aminobutyric acid receptor subunit alpha-1/beta-3 (P63079 whole entry): as the sequence (P63079 whole entry) above

The term EC50 denotes the concentration that produces a half-maximal response. In general, IC50 refers to the concentration needed to halve the response being measured. As to `O=C(Nc1c(-c2cccs2)nc2c(Br)cc(Br)cn12)c1ccc(Cl)cc1`, the EC50 in assay [1] came out at 100 nM; in [11], 60 nM; in [13], 150 nM; in [18] it was 130 nM. In addition, the Activity turned out to be 35% in assay [2], 802% in [5] and 168% in assay [9]. Also, the Imax came to 18% in [3]; 93% in assay [4]; 80% in assay [8]; 89% in assay [14]; 67% in assay [16]. The Ratio IC50 in the assay listed under Rattus norvegicus [6] was found to be 2.5; in the assay filed under Rattus norvegicus [15], 7. Besides, the Ratio was 0.163 in assay [7], 1.48 in assay [12] and 1.12 in assay [17]. For the same molecule, the IC50 in [10] came out at 1130 nM; in [19] it was 1860 nM.
